Test results as given in ChEMBL document CHEMBL3997800, “Discovery of Multitarget Agents Active as Broad-Spectrum Antivirals and Correctors of Cystic Fibrosis Transmembrane Conductance Regulator for Associated Pulmonary Diseases” (J Med Chem, 2017).
Active and inactive are the calls of the source. The rule behind the calls is not given here.

Tests used:
[1] = Inhibition of full length recombinant His6-tagged PI4K3beta (unknown origin) expressed in Sf9 insect cells using PI : PS as substrate in presence of [gamma-33P]-ATP by scintillation counting method; design: species or system Homo sapiens
Enterovirus A71 [2] = assay: Antiviral activity against Enterovirus 71 infected in RD cells assessed as reduction in virus-induced cytopathic effect incubated for 2 to 3 days; type: functional, cell-based
Method in brief: (§1)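 RD cells seeded at 20 000/well in MEM with 2% FCS and infected with EV71. Three 8-step 1:5 dilution series from 100 μM. Incubated 2-3 days until maximal CPE, then scored for CPE reduction. EC50 is the median of three dose-response curves.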

[3] = Cytotoxicity against human RD cells after 2 to 3 days by MTS method; type: cell-based
Method in brief: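 Uninfected RD cells, 20 000/well in 2% FCS medium, run in parallel with the antiviral assay. Three 8-step 1:5 dilution series from 100 μM, 2-3 days. Read-out by 5% MTS, 1.5 h at 37 °C, absorbance 498 nm, as % of untreated controls. CC50 is the 50% metabolic activity point, median of 3 curves.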

[4] = Cytotoxicity against human RD cells assessed as change in cell morphology by microscopic method; type: cell-based
Method in brief: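 Uninfected, compound-treated RD cells were inspected by microscope. CC50 was taken from microscopically detectable alteration of cell morphology.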

[5] = Selectivity index, ratio of CC50 for human RD cells to EC50 for Enterovirus 71; type: toxicity; conditions: read-out: Ratio CC50/EC50
Method in brief: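 SI is CC50/EC50. CC50 is from the MTS assay on uninfected RD cells and EC50 from the EV71 CPE-reduction assay, both medians of three dose-response curves run in parallel.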

Poliovirus 1 = assay: Antiviral activity against Poliovirus 1 after 2 to 3 days by cell based MTS assay; type: functional; conditions: Enterovirus C
Method in brief: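 Vero cells seeded at 20 000/well in MEM with 2% FCS. Three 8-step 1:5 dilution series from 100 μM, then virus, then cells; 2–3 days until maximal CPE. Read-out: 5% MTS for 1.5 h at 37°C, absorbance at 498 nm, expressed as % of untreated controls. EC50 taken as the median of 3 dose-response curves.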

[6] = (§2) Inhibition of full length recombinant His6-tagged PI4K3alpha (unknown origin) expressed in Sf9 insect cells assessed as residual activity at 100 uM using PI : PS as substrate in presence of [gamma-33P]-ATP by scintillation counting method relative to control; conditions: Homo sapiens
rhinovirus A2 = assay: Antiviral activity against Rhinovirus 2 after 2 to 3 days by cell based MTS assay; type: functional
[7] = Selectivity index, ratio of CC50 for human RD cells assessed as change in cell morphology to EC50 for Enterovirus 71; type: toxicity; conditions: read-out: Ratio CC50/EC50
Method in brief: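 SI is CC50/EC50. CC50 is from microscopically detected morphology change in uninfected RD cells and EC50 from the EV71 CPE-reduction assay in RD cells.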

Echovirus E11 = assay: Antiviral activity against Echovirus 11 after 2 to 3 days; type: functional; conditions: Enterovirus B
enterovirus D68 = assay: Antiviral activity against Enterovirus 68 after 2 to 3 days; type: functional
rhinovirus B14 = assay: Antiviral activity against Rhinovirus 14 after 2 to 3 days by cell based MTS assay; type: functional
[8] = target: PI3-kinase p110-alpha/p85-alpha (Homo sapiens) (UniProt P27986+P42336); assay: as §2, with “recombinant human N-terminal” for “recombinant”, “PI3Kalpha (1 to 1068 residues)/full length human N-terminal myc-tagged P85alpha (1 to 724 residues)” for “PI4K3alpha (unknown origin)”
[9] = system: Cystic fibrosis transmembrane conductance regulator (Homo sapiens), P13569 [F508del]; assay: Potentiator activity at CFTR F508 deletion mutant (unknown origin) expressed in HEK293 cells assessed as increase in aninon permeability at 10 uM […] by YFP probe based imaging method; type: cell-based
Sequence of Cystic fibrosis transmembrane conductance regulator (Homo sapiens), P13569 [F508del] (P13569 as listed by the source): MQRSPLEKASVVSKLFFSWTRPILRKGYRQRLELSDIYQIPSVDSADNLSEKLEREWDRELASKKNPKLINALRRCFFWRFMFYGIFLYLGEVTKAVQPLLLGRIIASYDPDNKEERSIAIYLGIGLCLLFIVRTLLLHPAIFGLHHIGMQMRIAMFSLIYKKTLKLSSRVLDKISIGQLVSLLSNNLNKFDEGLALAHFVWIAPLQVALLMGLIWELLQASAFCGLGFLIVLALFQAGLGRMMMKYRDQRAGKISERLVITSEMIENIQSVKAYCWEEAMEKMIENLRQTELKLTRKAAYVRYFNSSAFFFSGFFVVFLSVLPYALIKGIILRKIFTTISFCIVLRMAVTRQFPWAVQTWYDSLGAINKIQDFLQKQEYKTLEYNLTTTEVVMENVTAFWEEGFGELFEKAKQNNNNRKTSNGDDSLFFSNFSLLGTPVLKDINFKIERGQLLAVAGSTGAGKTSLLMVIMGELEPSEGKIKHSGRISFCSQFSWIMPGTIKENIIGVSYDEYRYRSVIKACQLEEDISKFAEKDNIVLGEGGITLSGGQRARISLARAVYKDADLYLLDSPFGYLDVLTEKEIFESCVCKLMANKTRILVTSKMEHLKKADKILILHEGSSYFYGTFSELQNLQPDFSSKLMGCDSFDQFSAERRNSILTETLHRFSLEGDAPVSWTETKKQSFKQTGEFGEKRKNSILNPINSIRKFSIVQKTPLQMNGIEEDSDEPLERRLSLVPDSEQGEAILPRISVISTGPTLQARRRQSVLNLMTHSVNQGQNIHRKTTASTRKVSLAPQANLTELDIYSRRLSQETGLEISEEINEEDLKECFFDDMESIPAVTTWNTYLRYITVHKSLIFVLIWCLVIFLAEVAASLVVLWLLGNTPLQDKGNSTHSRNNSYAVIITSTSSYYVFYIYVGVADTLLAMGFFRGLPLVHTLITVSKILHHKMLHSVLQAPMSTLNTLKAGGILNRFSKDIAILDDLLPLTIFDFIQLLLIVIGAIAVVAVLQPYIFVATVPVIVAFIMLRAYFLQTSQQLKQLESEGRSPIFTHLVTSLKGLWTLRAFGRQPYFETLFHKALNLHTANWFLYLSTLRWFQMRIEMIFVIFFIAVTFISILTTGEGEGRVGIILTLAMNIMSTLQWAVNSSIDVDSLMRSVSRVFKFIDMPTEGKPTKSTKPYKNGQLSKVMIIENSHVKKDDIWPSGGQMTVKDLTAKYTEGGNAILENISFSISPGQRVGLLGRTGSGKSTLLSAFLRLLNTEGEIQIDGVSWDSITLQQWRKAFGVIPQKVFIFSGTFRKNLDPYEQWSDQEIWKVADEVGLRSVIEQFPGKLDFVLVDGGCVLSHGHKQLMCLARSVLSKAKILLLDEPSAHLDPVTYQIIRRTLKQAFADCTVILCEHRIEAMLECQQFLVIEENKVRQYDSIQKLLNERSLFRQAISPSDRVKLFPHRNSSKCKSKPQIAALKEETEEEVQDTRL

Coxsackievirus B3 = assay: Antiviral activity against Coxsackievirus B3 after 2 to 3 days by cell based MTS assay; type: functional; conditions: Enterovirus B
[10] = system: Cystic fibrosis transmembrane conductance regulator (Homo sapiens), P13569 [F508del]; assay: Corrector activity at CFTR F508 deletion mutant (unknown origin) expressed in HEK293 cells assessed as increase in steady-state level of F508 deletion mutant at plasma membrane at 10 uM preincubated for 24 hrs followed by compound washout by pHTomato dye based fluorescence imaging method; type: cell-based
Method in brief: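 HEK293 cells were transiently transfected (Lipofectamine 2000) with F508del-CFTR-pHTomato plus co-expressed soluble eGFP, then kept 24 h at 37 °C. Next, 24 h at 30 °C with 10 μM drug. Imaging in pH 7.4 HEPES buffer, then extracellular pH shifted to ~6.5 (MES) and ~8.8 (Tris). The eGFP-normalized fluorescence rise (ΔF) estimates membrane CFTR.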

Enterovirus A71 [11] = assay: Antiviral activity against Enterovirus 71 infected in RD cells assessed as reduction in virus-induced cytopathic effect; type: functional, cell-based; conditions: Enterovirus A; method in brief: as §1
[12] = Enterovirus A, RD, read-out: EC50

SMILES	IC50 ([1]; read-out: IC50)	EC50 (Enterovirus A71 [2]; [12])	CC50 [3]	selectivity ratio [5]	EC50 (Enterovirus A71 [2])	Activity [6]	Activity [8]	Activity [9]	further results
CC(=O)c1cccc(Nc2nc(-c3sc(NC(=O)c4ccc(C)cc4)nc3C)cs2)c1	> 50 µM	> 55700 nM							
CCC(=O)Nc1nc(C)c(-c2csc(Nc3ccc(N(C)C)cc3)n2)s1	50 µM	8580 nM	51.6 µM	6					CC50 [4]: 142 µM
CC(=O)c1cccc(Nc2nc(-c3sc(NC(=S)NC4CCCCC4)nc3C)cs2)c1	> 50 µM				Not Active				
CC(=O)c1cccc(Nc2nc(-c3sc(NC(=O)C(C)(C)C)nc3C)cs2)c1	0.32 µM	270 nM	7.94 µM	29.4		71%	93%	inactive	EC50 (Poliovirus 1): < 1410 nM; EC50 (rhinovirus A2; Rhinovirus A, read-out: EC50): 2010 nM; CC50 [4]: 8.83 µM; selectivity ratio [7]: 32.7; EC50 (Echovirus E11): 720 nM; EC50 (enterovirus D68; Enterovirus D, read-out: EC50): 1380 nM; EC50 (rhinovirus B14; Rhinovirus B, read-out: EC50): 4.85 µM
CC(=O)c1cccc(NC(=S)Nc2cccc(NC(=O)C(C)(C)C)c2)c1					Not Active				IC50 [1]: Not Active
CC(=O)c1cccc(Nc2nc(-c3sc(NC(=O)C(F)(F)F)nc3C)cs2)c1	21.9 µM	2000 nM	25.8 µM	12.9		73%	85%	inactive	EC50 (Poliovirus 1): 2860 nM; EC50 (rhinovirus A2; Rhinovirus A, read-out: EC50): 10600 nM; CC50 [4]: 30.1 µM; selectivity ratio [7]: 15; EC50 (Coxsackievirus B3): 3870 nM; EC50 (Echovirus E11): 3510 nM; EC50 (rhinovirus B14; Rhinovirus B, read-out: EC50): 10.6 µM
CC(=O)Nc1nc(C)c(-c2csc(Nc3ccc(C(C)=O)cc3)n2)s1	3.71 µM	680 nM	5.59 µM	8.2		73%	100%	inactive	
COc1ccc(Cl)cc1Nc1nnc(-c2csc(NC(=O)C(C)(C)C)n2)o1					Not Active				IC50 [1]: Not Active
COc1cccc(Nc2nc(-c3sc(NC(C)=O)nc3C)cs2)c1	1.55 µM	1200 nM	9.17 µM	5.9		71%	51%	inactive	
CC(=O)c1cccc(Nc2nc(-c3sc(NC(=O)c4ccccc4)nc3C)cs2)c1	18.9 µM	510 nM	5.75 µM	11.3		81%	54%	inactive	EC50 (Poliovirus 1): 2230 nM; EC50 (rhinovirus A2; Rhinovirus A, read-out: EC50): 2050 nM; CC50 [4]: 11.8 µM; selectivity ratio [7]: 23.1; EC50 (Coxsackievirus B3): 2190 nM; EC50 (Echovirus E11): 1770 nM; EC50 (enterovirus D68): Not Active; EC50 (rhinovirus B14; Rhinovirus B, read-out: EC50): > 230 µM; Activity [10]: Active
CC(=O)Nc1nc(C)c(-c2csc(Nc3cccc(O)c3)n2)s1	2.63 µM				Not Active				
CC(=O)Nc1cccc(NC(=S)Nc2cccc(C(C)=O)c2)c1					Not Active				IC50 [1]: Not Active
CC(=O)c1cccc(Nc2nc(-c3sc(NC(=S)Nc4ccccc4)nc3C)cs2)c1	> 50 µM				Not Active				
CC(=O)c1cccc(Nc2nc(-c3sc(NC(=O)NCc4ccc(Cl)cc4)nc3C)cs2)c1	3.95 µM	4770 nM	20.9 µM	4.4					
CC(=O)Nc1nc(C)c(-c2csc(Nc3ccccc3)n2)s1	2.48 µM	1930 nM	18.6 µM	9.64		58%	81%	inactive	
CCC(=O)Nc1nc(C)c(-c2csc(Nc3cccc(C(C)=O)c3)n2)s1	0.27 µM	380 nM	10.1 µM	26.6		72%	40%	inactive	EC50 (Poliovirus 1): < 1520 nM; EC50 (rhinovirus A2; Rhinovirus A, read-out: EC50): > 259000 nM; CC50 [4]: 6.37 µM; selectivity ratio [7]: 23.6; EC50 (Coxsackievirus B3): 2160 nM; EC50 (Echovirus E11): 970 nM; EC50 (enterovirus D68): Not Active; EC50 (rhinovirus B14): Not Active; Activity [10]: Active
CC(=O)Nc1nc(C)c(-c2csc(Nc3cccc(C(C)=O)c3)n2)s1	0.48 µM	920 nM	16.5 µM	17.9		52%	37%	inactive	EC50 (Poliovirus 1): 3090 nM; EC50 (rhinovirus A2): Not Active; CC50 [4]: 9.73 µM; selectivity ratio [7]: 10.6; EC50 (Coxsackievirus B3): 2170 nM; EC50 (Echovirus E11): 1570 nM; EC50 (enterovirus D68): Not Active; EC50 (rhinovirus B14; Rhinovirus B, read-out: EC50): > 268 µM
COc1ccc(-c2c(C)nn3c(NCCN4CCOCC4)cc(C)nc23)cc1OC									EC50 (Enterovirus A71 [11]): 730 nM
CC(=O)c1cccc(Nc2nc(-c3sc(NC(=O)c4ccc(I)cc4)nc3C)cs2)c1	> 50 µM	> 44600 nM							
COc1ccc(Cl)cc1Nc1nnc(-c2csc(NC(=O)C(C)(C)C)n2)s1					Not Active				IC50 [1]: Not Active
CC(=O)c1cccc(Nc2nc(-c3sc(NC(=O)Nc4ccccc4)nc3C)cs2)c1	7.69 µM				Not Active				
CC(=O)c1cccc(Nc2nc(-c3sc(NC(=O)NC4CCCCC4)nc3C)cs2)c1	1.82 µM	2000 nM	8.87 µM	4.4					
CC(=O)Nc1nc(C)c(-c2c[nH]c(Nc3cccc(C(C)=O)c3)n2)s1	> 50 µM	> 90200 nM	85.7 µM						CC50 [4]: 64.2 µM
CC(=O)c1cccc(Nc2nc(-c3sc(NC(=O)NC45CC6CC(CC(C6)C4)C5)nc3C)cs2)c1	12.4 µM				Not Active				
